Published values of several laboratories.
Protocols differ between the studies behind these lines.
ABL1 T315I phosphorylated: Tyrosine-protein kinase ABL1, phosphorylated (ABL1, Homo sapiens, UniProt P00519, T315I)
ABL1 Q252H phosphorylated: Tyrosine-protein kinase ABL1, phosphorylated (ABL1, Homo sapiens, UniProt P00519, Q252H)
ABL1 M351T phosphorylated: Tyrosine-protein kinase ABL1, phosphorylated (ABL1, Homo sapiens, UniProt P00519, M351T)
ABL1 M351T: Tyrosine-protein kinase ABL1 (ABL1, Homo sapiens, UniProt P00519, M351T)
ABL1 non-phosphorylated: Tyrosine-protein kinase ABL1, non-phosphorylated (ABL1, Homo sapiens, UniProt P00519)
ABL1 Q252H: Tyrosine-protein kinase ABL1 (ABL1, Homo sapiens, UniProt P00519, Q252H)
ABL1 E255K phosphorylated: Tyrosine-protein kinase ABL1, phosphorylated (ABL1, Homo sapiens, UniProt P00519, E255K)
ABL1 F317L non-phosphorylated: Tyrosine-protein kinase ABL1, non-phosphorylated (ABL1, Homo sapiens, UniProt P00519, F317L)
ABL1 T315I non-phosphorylated: Tyrosine-protein kinase ABL1, non-phosphorylated (ABL1, Homo sapiens, UniProt P00519, T315I)
ABL1 Y253F: Tyrosine-protein kinase ABL1 (ABL1, Homo sapiens, UniProt P00519, Y253F)
ABL1 F317L phosphorylated: Tyrosine-protein kinase ABL1, phosphorylated (ABL1, Homo sapiens, UniProt P00519, F317L)

CC(=O)N1CCC(c2ccc(C(=O)NC(=N)N)cc2C(F)(F)F)CC1
remaining binding (ABL1 T315I phosphorylated; cell-free assay; competition with immobilised ligand; 1 µM): 95%

COc1ncc2cc3ccccc3nc2c1C#N
remaining binding (ABL1 Q252H phosphorylated; cell-free assay; competition with immobilised ligand; 5 µM): 99%

O=C(NCC1CCOCC1)c1n[nH]cc1NC(=O)c1c(F)cccc1F
remaining binding (Tyrosine-protein kinase ABL1, non-phosphorylated (ABL1, Homo sapiens, UniProt P00519, H396P); binding; competition with immobilised ligand; 1 µM): 76%

c1cncc(-c2cccc(Nc3nccc(NC4CCCCC4)n3)c2)c1
remaining binding (Tyrosine-protein kinase ABL1, non-phosphorylated (ABL1, Homo sapiens, UniProt P00519, F317I); binding; competition with immobilised ligand; 10 µM): 100%

Cc1cnc(Nc2ccc(C(=O)N3CCC(N4CCCC4)CC3)cc2)nc1-c1cc2ccccc2s1
remaining binding (ABL1 M351T phosphorylated; binding; competition with immobilised ligand; 1 µM): 1.4%

F[C@@H]1CCN(c2nccc(-c3cnn4ncccc34)n2)C1
remaining binding (ABL1 M351T; binding; 1 µM): 100%

COC(=O)Nc1nc2ccc(C(=O)c3ccccc3)cc2[nH]1
remaining binding (ABL1 non-phosphorylated; cell-free assay; competition with immobilised ligand; 10 µM): 2%

C[C@H]1CCN(c2nccc(-c3cnn4ncccc34)n2)C1
remaining binding (ABL1 Q252H; binding; 1 µM): 84%

O=C(NCCCN1CCOCC1)c1ccc(Nc2nccc(-c3cc4ccccc4s3)n2)cc1
remaining binding (ABL1 E255K phosphorylated; binding; competition with immobilised ligand; 1 µM): 45%

CCS(=O)(=O)c1cc2cc(C[C@](O)(CC(C)(C)c3ccc(F)cc3C(N)=O)C(F)(F)F)[nH]c2cn1
remaining binding (ABL1 non-phosphorylated; cell-free assay; competition with immobilised ligand; 1 µM): 100%

Nc1ncc2c(n1)-c1c([nH]c3ccc(C#CC4CC4)cc13)CCCC2
remaining binding (ABL1 F317L non-phosphorylated; binding; competition with immobilised ligand; 1 µM): 63%

CN1CCN(c2ccc(Nc3nccc(-c4cccc([N+](=O)[O-])c4)n3)cc2C(F)(F)F)CC1
remaining binding (ABL1 M351T; binding; 10 µM): 2.7%

N[C@@H]1CCN(c2nccc(-c3cnn4ncccc34)n2)C1
remaining binding (ABL1 M351T; binding; 1 µM): 100%

CN(C)c1ncnc(-c2ccc3nc(Nc4cc(CN5CCN(C(=O)CC(F)(F)F)CC5)ccn4)[nH]c3c2)c1Cl
remaining binding (ABL1 E255K phosphorylated; binding; competition with immobilised ligand; 1 µM): 49%

CCN1CCN(Cc2ccc(C(=O)Nc3ccc(C)c(Oc4ccc5c(c4)CC(=O)N5)c3)cc2C(F)(F)F)CC1
remaining binding (ABL1 T315I non-phosphorylated; binding; competition with immobilised ligand; 1 µM): 16%

Cc1cnn2ncc(-c3ccnc(N(C)C)n3)c2c1
remaining binding (ABL1 Y253F; binding; 1 µM): 85%

O=C(c1ccc(Nc2ncc(Cl)c(-c3ccc(Cl)s3)n2)cc1)N1CCC(N2CCCC2)CC1
remaining binding (ABL1 E255K phosphorylated; binding; competition with immobilised ligand; 1 µM): 4.3%

CNC(=O)[C@@H]1CC[C@@H](n2c(-c3ccc4cnccc4c3)nc3ccc(C(=O)NCc4cccc(C(N)=O)c4)cc32)C1
remaining binding (ABL1 T315I non-phosphorylated; binding; competition with immobilised ligand; 1 µM): 100%

O=C(c1ccc(Nc2ncc(Cl)c(-c3cc4ccccc4s3)n2)cc1)N1CCC(N2CCCC2)CC1
remaining binding (ABL1 F317L non-phosphorylated; binding; competition with immobilised ligand; 1 µM): 63%

CN1CCN(c2ccc(Nc3nccc(-c4ccccc4)n3)cc2C(F)(F)F)CC1
remaining binding (ABL1 Y253F; binding; 10 µM): 16%

COc1cnc(Nc2cccc(S(N)(=O)=O)c2)nc1N1CCN(c2ccccc2)C(=O)C1
remaining binding (Tyrosine-protein kinase ABL1, phosphorylated (ABL1, Homo sapiens, UniProt P00519); binding; competition with immobilised ligand; 1 µM): 93%

CN(C)c1nccc(-c2cnn3ncccc23)n1
remaining binding (Tyrosine-protein kinase ABL1 (ABL1, Homo sapiens, UniProt P00519, H396P); binding; 1 µM): 89%

C=CC(=O)N1CCC(C(=O)NCC(=O)N2CCN(c3nc(-c4cnc(N)nc4C(F)F)nc(N4CCOCC4)n3)CC2)CC1
remaining binding (ABL1 non-phosphorylated; binding; competition with immobilised ligand; 1 µM): 80%

CCOCCn1cc(C(=O)Nc2ccc(-n3nc(-c4cccnc4)cc3C(F)(F)F)cn2)ccc1=O
remaining binding (ABL1 Q252H phosphorylated; cell-free assay; competition with immobilised ligand; 1 µM): 73%

O=C(c1ccc(Nc2nccc(-c3cc4ccccc4s3)n2)cc1)N1CCC(N2CCCC2)CC1
remaining binding (ABL1 M351T phosphorylated; binding; competition with immobilised ligand; 1 µM): 17%

CCCCN(CCCC)C(=O)CN1C[C@@H](c2cc(OC)c3c(c2)OCO3)[C@H](C(=O)O)[C@H]1CC(C)(C)CCC
remaining binding (ABL1 F317L phosphorylated; cell-free assay; competition with immobilised ligand; 1 µM): 93.5%

CC1CCCN1c1nccc(-c2cnn3ncccc23)n1 (stereo not shown)
remaining binding (ABL1 non-phosphorylated; binding; competition with immobilised ligand; 1 µM): 97%

O=C(Nc1c[nH]nc1C(=O)NC1CCNCC1)c1cc(F)cc(F)c1
remaining binding (ABL1 T315I phosphorylated; binding; competition with immobilised ligand; 1 µM): 98%

c1cnn2ncc(-c3ccnc(N4CCC45COC5)n3)c2c1
remaining binding (ABL1 Q252H; binding; 1 µM): 69%

CN(C(=O)c1ccccc1)c1cc(N(C)c2ccc3c(c2)CCc2ccc(C(=O)NCCN4CCOCC4)cc2C3=O)ccc1F
remaining binding (ABL1 F317L phosphorylated; cell-free assay; competition with immobilised ligand; 1 µM): 68%

COc1cnc(Nc2cccc(S(N)(=O)=O)c2)nc1N1CCN(c2ccccc2)CC1
remaining binding (Tyrosine-protein kinase ABL1, phosphorylated (ABL1, Homo sapiens, UniProt P00519, H396P); binding; competition with immobilised ligand; 1 µM): 87%

CN(C)c1nccc(-c2cnc3ncccn23)n1
remaining binding (ABL1 M351T; binding; 1 µM): 78%

CO[C@H]1CC[C@H](CNc2ccc(S(=O)(=O)NC(=O)c3ccc(N4CCN(CC5=C(c6ccc(Cl)cc6)CC(C)(C)CC5)CC4)cc3Oc3cnc4[nH]ccc4c3)cc2[N+](=O)[O-])CC1
remaining binding (ABL1 E255K phosphorylated; binding; competition with immobilised ligand; 1 µM): 74%

O=C(NCCCN1CCOCC1)c1ccc(Nc2ncc(Cl)c(-c3ccc(Cl)s3)n2)cc1
remaining binding (Tyrosine-protein kinase ABL1, non-phosphorylated (ABL1, Homo sapiens, UniProt P00519, Q252H); binding; competition with immobilised ligand; 1 µM): 11%

CC(C)(C)c1ccc(-c2nc(CBr)nn2-c2cccc(O)c2)cc1
remaining binding (ABL1 non-phosphorylated; cell-free assay; competition with immobilised ligand; 10 µM): 82%

O=C(N[C@H]1CCCCC/C=C\C2C[C@@]2(C(=O)O)NC(=O)[C@@H]2C[C@@H](Oc3ccncc3)CN2C1=O)OC1CCCC1 (stereo partly shown)
remaining binding (Tyrosine-protein kinase ABL1, phosphorylated (ABL1, Homo sapiens, UniProt P00519, F317I); binding; 1 µM): 96%

C[C@@H](c1ccc(-n2cnc3c(N)ncnc32)cc1)N1CCc2nn(C)c(Cc3ccccc3)c2C1=O
remaining binding (ABL1 non-phosphorylated; binding; competition with immobilised ligand; 0.1 µM): 15%
